Bioassay records (PubChem)
TAAR1 antagonist = human TAAR1 antagonism; Q96RJ0; CHO RD-HGA16 TAAR1, Fluo-8 calcium fluorescence, antagonist; inhibition, % at 3 µM; 360,000 tested, 1.5% active;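 active = inhibition above a per-plate cutoff, the mean inhibition of test compounds on that plate plus 3 SD, cut at about 49% in these data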
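Assay system: CHO-derived RD-HGA16 cells stably expressing human TAAR1 plus Gα16. Timing: 140 s kinetic read after compound, 140 s after agonist. Technique: kinetic Fluo-8 calcium fluorescence measurement. Measure: % inhibition of agonist calcium response.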
V1aR counter = activates human V1a receptor in oxytocin agonist counter-screen; CHO-V1R cells, Fluo-8 calcium fluorescence, agonist mode; 0% DMSO, 100% 3 nM vasopressin; activation, % at 3 µM; 320,000 tested, 0.25% active; AID 2797;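 active = activation above the mean activation of all tested compounds plus 3 SD, per screening run, cut at about 20% in these data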;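 also: signal is peak over basal fluorescence ratio across a 100 second FLIPR read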
Target sequence (P37288 whole entry, looked up): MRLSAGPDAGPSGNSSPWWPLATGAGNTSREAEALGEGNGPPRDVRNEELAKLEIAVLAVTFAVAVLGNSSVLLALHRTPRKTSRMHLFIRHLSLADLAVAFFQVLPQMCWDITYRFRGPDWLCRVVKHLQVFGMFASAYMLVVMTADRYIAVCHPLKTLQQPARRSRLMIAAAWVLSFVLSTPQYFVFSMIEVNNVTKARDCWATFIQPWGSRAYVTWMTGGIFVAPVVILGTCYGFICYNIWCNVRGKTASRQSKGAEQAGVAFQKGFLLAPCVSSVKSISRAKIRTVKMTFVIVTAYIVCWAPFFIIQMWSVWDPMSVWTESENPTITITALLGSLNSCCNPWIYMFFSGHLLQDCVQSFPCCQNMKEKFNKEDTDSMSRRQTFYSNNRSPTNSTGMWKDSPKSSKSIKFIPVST
OXTR potentiator = human OXTR potentiation. P30559. CHO-OTR cells, Fluo-8 calcium fluorescence, potentiator mode; 0% = oxytocin EC15, 100% = EC100. activation, % at 3 µM. 320,000 tested, 0.061% active. AID 2445;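 active = activation above that plate's cutoff, the mean activation of tested compounds plus 3 SD, cut at about 6.6% in these data, passing the limit was not always enough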
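Measured by – Fluo-8 calcium dye fluorescence · Test system – human OTR in CHO cells · Dosing – one concentration, 3.0 µM compound · Controls – EC15 oxytocin alone as 0%, 75 nM oxytocin as 100% · Evaluation – normalized max/min fluorescence ratio, % activation · Timing – 6 min pre-incubation, 100 s read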
TAAR1 agonist = human TAAR1 agonism; Q96RJ0; CHO RD-HGA16 TAAR1, Fluo-8 calcium fluorescence; vehicle wells 0%, saturating PEA agonist 100%; activation, % at 3 µM; 360,000 tested, 0.99% active; AID 624467;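 active = activation above the mean activation of all test compounds in the run plus 3 SD, cut at about 38% in these data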
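Assay system – CHO-derived RD-HGA16 cells with stable Gα16 and human TAAR1 · Compound dosing – one-point dosing at 3 µM (nominal) · Incubation – 17-24 h seeding, 75 min 37 °C dye, 30 min RT · Measured by – kinetic Fluo-8 calcium fluorescence · Control set – DMSO vehicle as 0%, PEA at EC100 as 100% · Repeats – single well for each compound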
OXTR agonist = agonists of human oxytocin receptor. activation, % at 3 µM. CHO-OTR cells, Fluo-8 calcium fluorescence; normalized: DMSO 0%, oxytocin 100%. AID 2435. 320,000 tested, 0.32% active. P30559;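 active = activation above the mean of all tested compounds plus 3 SD, cutoff set per screening run, cut at about 20% in these data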;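 also: peak over basal fluorescence ratio from a 100 s FLIPR kinetic read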
TAAR1 nonsel count = nonselective antagonism, TAAR1 counter-screen. shares compounds with TAAR1 antagonist. counterscreen cell line, calcium fluorescence, antagonist mode. inhibition, % at 3 µM. 2,400 tested, 77% active; in the data active = inhibition above about 22%;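 also: CHO-Ga16 host cells stimulated with ATP at an EC80 level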
TAAR1 ant conf = human TAAR1 antagonism, confirmed | shares compounds with TAAR1 antagonist | TAAR1-expressing cells, fluorescence antagonist read-out | inhibition, % at 3 µM | 2,400 tested, 40% active | AID 651785; in the data active = inhibition above about 49%;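 also: CHO-Ga16 host cells challenged with agonist PEA near its EC80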
Ga16 nonsel ag = nonselective Ga16 agonism, counter-screen; shares compounds with TAAR1 antagonist; Ga16-expressing cells, calcium fluorescence, agonist counterscreen; activation, % at 3 µM; 2,400 tested, 18% active; in the data active = activation above about 12%
TAAR1 ag counter = activates human TAAR1 in antagonist counter-screen; shares compounds with TAAR1 antagonist; hTAAR1 cell line, fluorescence activation, agonist mode; activation, % at 3 µM; 2,400 tested, 2% active; in the data active = activation above about 37%;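 also: CHO cells stably expressing TAAR1 with calcium dye readout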
Hits are given with their value; n = inactive; x = no result given. Hits are enriched below; roughly 2.3% of the tested compounds scored in any of these assays.

SMILES | TAAR1 antagonist | V1aR counter | OXTR potentiator | TAAR1 agonist | OXTR agonist | TAAR1 nonsel count | TAAR1 ant conf | Ga16 nonsel ag | TAAR1 ag counter
Cc1ccc(C)c(NC(=O)C(Sc2nc3ccccc3c(=O)n2CC(C)C)c2ccccc2)c1 (centres undefined) | 56 | n | n | n | n | 28 | 50 | n | n
COC(=O)c1cccc(S(=O)(=O)N(Cc2ccco2)Cc2cc3cc(OC)ccc3[nH]c2=O)c1 | 58.4 | n | n | n | n | 24.3 | 58.5 | n | n
CCC(C)N=CC1=C(O)CC(c2ccccc2)CC1=O (centres undefined) | n | n | n | n | n | x | x | x | x
COC(=O)c1ccc(COc2cccn3c(N(C)C(=O)CCC4CCCC4)c(C)nc23)cc1 | 68 | x | x | n | x | 34 | 55 | n | n
CN(C)Cc1c(C(=O)N/N=C/c2ccco2)nnn1-c1nonc1N | n | n | n | n | n | x | x | x | x
CCOC(=O)c1cccc(S(=O)(=O)N2CCOCC2)c1 | n | n | n | n | n | x | x | x | x
COc1cccc(N=C2C(=O)N3CCCc4cccc2c43)c1 | n | n | n | n | n | x | x | x | x
Cc1ccc(NC(=O)COC(=O)/C=C/c2cccs2)cc1 | n | n | n | n | n | x | x | x | x
CCN1C(=O)c2cccc3c(S(=O)(=O)N(C(=O)c4cccnc4)c4ccc(OC)cc4)ccc1c23 | 67.5 | n | n | n | n | 31.3 | 54.4 | n | n
CCc1c(C(=O)NNC(=S)NCc2ccccc2)csc1C | n | n | n | n | n | x | x | x | x
COc1cccc(C(=O)Nc2cccc(NC(=O)c3ccccc3Cl)c2)c1 | 68 | n | n | n | n | n | n | n | n
COc1ccc(/C=N/NC(=O)c2cccc(NC(=O)c3ccccc3Cl)c2)c(OC)c1 | 60 | n | n | n | n | 24 | n | n | n
Cc1nc(SCC(=O)c2ccccc2)c(C#N)c(-c2ccco2)c1C(=O)NCc1ccco1 | 62 | n | n | n | n | 35 | 58 | n | n
COc1cc(C(C)=O)ccc1OCC(=O)Nc1ccccc1N1CCCC1 | n | n | n | n | n | x | x | x | x
Cc1ccc(Sc2ncccc2C(=O)NCc2cc([N+](=O)[O-])ccc2O)cc1C | 60 | x | x | n | x | 29 | n | n | n
COc1ccc(NC(=O)C2CCN(S(=O)(=O)c3c(C)nn(C)c3C)CC2)cc1 | n | n | n | n | n | x | x | x | x
CCOC(=O)C1CSCCS(=O)(=O)N1Cc1ccccc1F (centres undefined) | n | x | x | n | x | x | x | x | x
Cc1ccc(NC(=O)c2ccc(CNS(=O)(=O)c3cccc(C(F)(F)F)c3)cc2)cc1 | n | n | n | n | n | x | x | x | x
CC(C)OCCCNC(=O)c1cc(-c2cccs2)nc2ccccc12 | 57 | n | n | n | n | 31 | n | n | n
CCOc1ccc(C(=O)NCC(=O)OCC(=O)N2CCCC2)cc1 | n | n | n | n | n | x | x | x | x
COc1ccc(/C=C2\CCCc3c2nc2ccccc2c3C(=O)O)cc1OC | x | n | n | x | n | x | x | x | x
COc1cc(O)c(CC=C(C)C)c(O)c1C(=O)CCc1ccc(O)cc1 | 89.5 | n | n | n | n | 44.4 | 60.8 | 16.3 | n
COc1ccc(NC(=O)COC(=O)c2cccc(S(=O)(=O)N(C)C)c2)cc1 | n | x | x | n | x | x | x | x | x
O=C(N/N=C/c1ccc2ncccc2c1)c1cc(-c2cccs2)nc2ccccc12 | 57 | n | n | n | n | 27 | n | n | n
O=C1NC[C@H](Cc2ccccc2)N(C[C@H]2CCCN2C[C@H](Cc2ccccc2)N2C[C@H](Cc3ccccc3)N(CC3CCCCCC3)C(=O)C2=O)C1=O | n | x | x | n | x | x | x | x | x
CC(=O)Nc1cccc(-c2cc(NC(C)=O)c3ncc(-c4ccc(F)cc4)n3c2)c1 | n | x | x | n | x | x | x | x | x
